Test results from ChEMBL document CHEMBL1124744, “Development of a novel series of (2-quinolinylmethoxy)phenyl-containing compounds as high-affinity leukotriene D4 receptor antagonists. 2. Effects of an additional phenyl ring on receptor affinity” (J Med Chem, 1990).

Columns and labels:
[1] = target: T1, Cysteinyl leukotriene receptor 1 (Cavia porcellus, UniProt Q2NNR5); test: Binding affinity against Cysteinyl leukotriene D4 receptor from guinea pig lung was determined using [3H]LTD4
T1 sequence (Q2NNR5 whole entry): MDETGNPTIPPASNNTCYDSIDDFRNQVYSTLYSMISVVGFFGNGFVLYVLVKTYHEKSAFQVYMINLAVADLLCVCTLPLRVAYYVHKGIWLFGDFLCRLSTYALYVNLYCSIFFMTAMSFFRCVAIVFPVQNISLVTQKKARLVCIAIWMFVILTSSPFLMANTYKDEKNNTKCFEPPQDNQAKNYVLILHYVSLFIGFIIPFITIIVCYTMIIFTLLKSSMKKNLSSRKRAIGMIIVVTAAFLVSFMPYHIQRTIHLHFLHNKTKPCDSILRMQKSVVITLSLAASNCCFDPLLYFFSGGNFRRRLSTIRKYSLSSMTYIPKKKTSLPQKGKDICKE
In short: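 Guinea pig lung membranes; competition against 0.2 nM [3H]LTD4 with test compounds at multiple concentrations. IC50 was determined graphically and converted to Ki. Values are means ± SEM of N separate experiments.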

Cavia porcellus [2] = species on record: Cavia porcellus; test: Oral activity expressed as effective dose in LTD4-induced wheal assay in guinea pig; format: functional
In short: (§1)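 In guinea pigs, compounds were given orally 1 h before intradermal injection of 100 ng LTD4, and wheal inhibition was measured. Five animals were used per dose. ED50 was determined from at least three doses; single doses are reported as % inhibition in mg/kg.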

[3] = target: T1, Cysteinyl leukotriene receptor 1; test: Binding affinity against Cysteinyl leukotriene D4 receptor from guinea pig lung was determined using [3H]-LTD4 (0.2 nM)
In short: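 Guinea pig lung membranes were used in a radioligand competition assay against 0.2 nM [3H]LTD4, with compounds at multiple concentrations. IC50 was determined graphically and converted to Ki. Values are means ± SEM of N separate experiments.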

Cavia porcellus [4] = species on record: Cavia porcellus; test: Oral activity expressed as effective dose in leukotriene mediated anaphylaxis assay in guinea pig; format: functional
In short: (§2)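 Guinea pigs immunized with ovalbumin were pretreated with pyrilamine, propranolol and indomethacin. Compounds were given orally 1 h before aerosol antigen challenge. Six animals were used per dose. ED50 was determined from at least three doses; single doses are reported as % inhibition in mg/kg.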

Cavia porcellus [5] = species on record: Cavia porcellus; test: Inhibition of LTC4-induced contractions from guinea pig peripheral lung strips; format: functional
In short: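 Guinea pig peripheral lung strips were contracted with 0.2 nM LTC4, and inhibition was measured. IC50 was determined graphically; values are means ± SEM of N separate experiments.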

Cavia porcellus [6] = species on record: Cavia porcellus; test: Oral activity expressed as percent inhibition in LTD4-induced wheal assay in guinea pig at 18 uM; format: functional; conditions: in the assay text read “18 mg/kg” for “18 uM”; in short: as §1
Cavia porcellus [7] = species on record: Cavia porcellus; test: Oral activity expressed as percent inhibition in leukotriene mediated anaphylaxis assay in guinea pig at 30 uM; format: functional; in short: as §2
Cavia porcellus [8] = species on record: Cavia porcellus; test: Oral activity expressed as percent inhibition in LTD4-induced wheal assay in guinea pig at 3 uM; format: functional; in short: as §1
Cavia porcellus [9] = species on record: Cavia porcellus; test: Oral activity expressed as percent inhibition in leukotriene mediated anaphylaxis assay in guinea pig at 10 uM; format: functional; in short: as §2
Cavia porcellus [10] = species on record: Cavia porcellus; test: Oral activity expressed as percent inhibition in LTD4-induced wheal assay in guinea pig at 9 uM; format: functional; in short: as §1
Cavia porcellus [11] = species on record: Cavia porcellus; test: Inhibits leukotriene D4 in guinea pig by wheal essay at 9 uM concentration; format: functional; in short: as §1
Cavia porcellus [12] = species on record: Cavia porcellus; test: Inhibits leukotriene mediated anaphylaxis in guinea pig at 60 uM concentration; format: functional; in short: as §2
[13] = target: T1, Cysteinyl leukotriene receptor 1; test: Inhibitory concentration of compound against binding of Cysteinyl leukotriene D4 receptor from guinea pig lung using [3H]LTD4
Cavia porcellus [14] = species on record: Cavia porcellus; test: Oral activity expressed as percent inhibition in LTD4-induced wheal assay in guinea pig at 13 uM; format: functional
[15] = target: T1, Cysteinyl leukotriene receptor 1; test: Binding affinity against Cysteinyl leukotriene D4 receptor from guinea pig trachea using [3H]LTD4; conditions: read-out: pA2 (converted)
[16] = target: T2, Cysteinyl leukotriene receptor 1 (Cavia porcellus) (UniProt Q2NNR5); test: Binding affinity against Cysteinyl leukotriene D4 receptor from guinea pig lung was determined using [3H]LTD4 (0.2 nM) at compound concentration of 1 uM
T2 sequence (whole entry): T1 sequence (Q2NNR5 whole entry)

## O=S(=O)(Nc1cccc(OCc2ccc3ccccc3n2)c1)C(F)(F)F [RITOLUKAST]
[1]
  Ki: 0.035 µM

## c1cc(COc2cccc(OCc3ccc4ccccc4n3)c2)cc(Cc2nnn[nH]2)c1
Cavia porcellus [2]
  ED50: 1.8 mg/kg
[3]
  Ki: 0.01 µM
Cavia porcellus [4]
  ED50: 10 mg/kg
Cavia porcellus [5]
  IC50: 0.012 µM

## c1cc(OCc2ccc(OCc3nn[nH]n3)cc2)cc(OCc2ccc3ccccc3n2)c1
[3]
  Ki: 0.0022 µM
Cavia porcellus [5]
  IC50: 0.008 µM
Cavia porcellus [6]
  Inhibition: 59%
Cavia porcellus [7]
  Inhibition: 82%

## C(=C\c1cccc(-c2nn[nH]n2)c1)/c1cccc(OCc2ccc3ccccc3n2)c1
[3]
  Ki: 0.0085 µM
Cavia porcellus [8]
  Inhibition: 15%
Cavia porcellus [5]
  IC50: 0.02 µM

## CCCc1c(OCC(O)COc2ccc3c(=O)cc(C(=O)O)oc3c2CCC)ccc(C(C)=O)c1O (centres undefined) [FPL-55712]
Cavia porcellus [5]
  IC50: 0.94 µM

## C(=C\c1ccc2ccccc2n1)/c1ccc(OCc2ccccc2Cc2nnn[nH]2)cc1
[3]
  Ki: 0.0034 µM
Cavia porcellus [9]
  Inhibition: 80%

## Clc1ccc2ccc(/C=C/c3ccc(OCc4ccccc4Cc4nnn[nH]4)cc3)nc2c1
[3]
  Ki: 0.0025 µM

## c1ccc2nc(COc3ccc(OCc4ccc(Cc5nnn[nH]5)cc4)cc3)ccc2c1
[3]
  Ki: 0.0085 µM
Cavia porcellus [10]
  Inhibition: 34%
Cavia porcellus [4]
  ED50: 30 mg/kg
Cavia porcellus [5]
  IC50: 0.012 µM

## c1cc(COc2ccc(OCc3ccc4ccccc4n3)cc2)cc(-c2nn[nH]n2)c1
Cavia porcellus [2]
  ED50: 2 mg/kg
[3]
  Ki: 0.0022 µM
Cavia porcellus [9]
  Inhibition: 33%
Cavia porcellus [5]
  IC50: 0.002 µM

## c1cc(OCc2ccc(Cc3nnn[nH]3)cc2)cc(OCc2ccc3ccccc3n2)c1
Cavia porcellus [2]
  ED50: 6.8 mg/kg
[3]
  Ki: 0.0073 µM
Cavia porcellus [4]
  ED50: 30 mg/kg
Cavia porcellus [5]
  IC50: 0.02 µM

## O=C(O)c1ccc(COc2cccc(OCc3ccc4ccccc4n3)c2)cc1
[3]
  Ki: 0.09 µM
Cavia porcellus [5]
  IC50: 0.075 µM

## COC(=O)c1ccc(COc2cccc(OCc3ccc4ccccc4n3)c2)c(OCc2nn[nH]n2)c1
[3]
  Ki: 0.008 µM
Cavia porcellus [5]
  IC50: 0.016 µM
Cavia porcellus [7]
  Inhibition: 9%

## Clc1ccc2ccc(COc3ccc(OCc4ccccc4Cc4nnn[nH]4)cc3)nc2c1
[3]
  Ki: 0.0025 µM

## O=C(O)c1cccc(COc2cccc(OCc3ccc4ccccc4n3)c2)c1
Cavia porcellus [11]
  Inhibition: 7%
[3]
  Ki: 0.04 µM
Cavia porcellus [12]
  Inhibition: 60%
Cavia porcellus [5]
  IC50: 0.1 µM

## c1cc(OCc2cccc(-c3nn[nH]n3)c2)cc(OCc2ccc3ccccc3n2)c1
[3]
  Ki: 0.016 µM
Cavia porcellus [6]
  Inhibition: 45%
Cavia porcellus [7]
  Inhibition: 83%

## c1cc(OCc2ccc3ccccc3n2)cc(OCc2ccccc2Cc2nnn[nH]2)c1
[3]
  Ki: 0.012 µM
Cavia porcellus [5]
  IC50: 0.0095 µM
Cavia porcellus [6]
  Inhibition: 17%
Cavia porcellus [7]
  Inhibition: 75%

## c1ccc(OCc2nn[nH]n2)c(COc2ccc(OCc3ccc4ccccc4n3)cc2)c1
[3]
  Ki: 0.0021 µM
Cavia porcellus [8]
  Inhibition: 45%
Cavia porcellus [9]
  Inhibition: 61%
Cavia porcellus [5]
  IC50: 0.0042 µM

## c1cc(OCc2ccc3ccccc3n2)cc(OCc2ccccc2-c2nnn[nH]2)c1
[3]
  Ki: 0.02 µM
Cavia porcellus [5]
  IC50: 0.019 µM

## c1cc(OCc2ccc(-c3nnn[nH]3)cc2)cc(OCc2ccc3ccccc3n2)c1
Cavia porcellus [2]
  ED50: 6.5 mg/kg
[3]
  Ki: 0.01 µM
Cavia porcellus [4]
  ED50: 10 mg/kg
Cavia porcellus [5]
  IC50: 0.012 µM

## O=C(O)c1ccccc1Nc1cccc(OCc2ccc3ccccc3n2)c1 [SR-2640]
[13]
  IC50: 0.023 µM

## COc1cc(OCc2cccc(OCc3ccc4ccccc4n3)c2)cc(-c2nnn[nH]2)c1
[3]
  Ki: 0.01 µM

## COc1cc(OCc2ccc(OCc3ccc4ccccc4n3)cc2)cc(-c2nn[nH]n2)c1
[3]
  Ki: 0.0075 µM
Cavia porcellus [14]
  Inhibition: 26%
Cavia porcellus [5]
  IC50: 0.013 µM

## c1ccc2nc(COc3ccc(COc4ccc(-c5nn[nH]n5)cc4)cc3)ccc2c1
Cavia porcellus [2]
  ED50: 8 mg/kg
[3]
  Ki: 0.031 µM
Cavia porcellus [5]
  IC50: 0.044 µM
Cavia porcellus [7]
  Inhibition: 64%

## CN(C)C(=O)CCSC(SCCC(=O)O)c1cccc(/C=C/c2ccc3ccc(Cl)cc3n2)c1 (centres undefined) [MK-571]
[15]
  Kb: 0.001 µM

## c1cc(COc2ccc(OCc3ccc4ccccc4n3)cc2)cc(Cc2nnn[nH]2)c1
Cavia porcellus [2]
  ED50: 3 mg/kg
[3]
  Ki: 0.008 µM
Cavia porcellus [9]
  Inhibition: 64%
Cavia porcellus [5]
  IC50: 0.034 µM

## c1cc(OCc2ccc3ccccc3n2)cc(OCc2ccccc2OCc2nn[nH]n2)c1
[3]
  Ki: 0.017 µM
Cavia porcellus [4]
  ED50: 10 mg/kg
Cavia porcellus [5]
  IC50: 0.027 µM
Cavia porcellus [6]
  Inhibition: 42%

## COc1cc(-c2nn[nH]n2)ccc1OCc1cccc(OCc2ccc3ccccc3n2)c1
[3]
  Ki: 0.016 µM
Cavia porcellus [5]
  IC50: 0.036 µM
Cavia porcellus [7]
  Inhibition: 9%

## c1cc(COc2cccc(-c3nn[nH]n3)c2)cc(OCc2ccc3ccccc3n2)c1
Cavia porcellus [2]
  ED50: 28 mg/kg
[3]
  Ki: 0.0053 µM
Cavia porcellus [5]
  IC50: 0.02 µM
Cavia porcellus [7]
  Inhibition: 45%

## c1cc(COc2ccc(-c3nn[nH]n3)cc2)cc(OCc2ccc3ccccc3n2)c1
[3]
  Ki: 0.0029 µM
Cavia porcellus [5]
  IC50: 0.014 µM
Cavia porcellus [7]
  Inhibition: -9%

## COc1cc(-c2nn[nH]n2)ccc1COc1cccc(OCc2ccc3ccccc3n2)c1
[3]
  Ki: 0.0043 µM
Cavia porcellus [10]
  Inhibition: 22%
Cavia porcellus [5]
  IC50: 0.009 µM
Cavia porcellus [7]
  Inhibition: 45%

## c1cc(COc2ccc(OCc3ccc4ccccc4n3)cc2)cc(OCc2nn[nH]n2)c1
Cavia porcellus [2]
  ED50: 2.8 mg/kg
[3]
  Ki: 0.008 µM
Cavia porcellus [5]
  IC50: 0.009 µM
Cavia porcellus [7]
  Inhibition: 27%

## COc1cc(COc2cccc(OCc3ccc4ccccc4n3)c2)cc(-c2nn[nH]n2)c1
Cavia porcellus [2]
  ED50: 38 mg/kg
[3]
  Ki: 0.007 µM
Cavia porcellus [9]
  Inhibition: 17%
Cavia porcellus [5]
  IC50: 0.0063 µM

## c1cc(OCc2cccc(OCc3nn[nH]n3)c2)cc(OCc2ccc3ccccc3n2)c1
[3]
  Ki: 0.013 µM
Cavia porcellus [5]
  IC50: 0.024 µM
Cavia porcellus [6]
  Inhibition: 37%
Cavia porcellus [7]
  Inhibition: 64%

## c1cc(CCc2cccc(-c3nn[nH]n3)c2)cc(OCc2ccc3ccccc3n2)c1
[3]
  Ki: 0.017 µM
Cavia porcellus [4]
  ED50: 24 mg/kg
Cavia porcellus [5]
  IC50: 0.02 µM
Cavia porcellus [6]
  Inhibition: 44%

## COc1cc(-c2nn[nH]n2)ccc1OCc1ccc(OCc2ccc3ccccc3n2)cc1
[3]
  Ki: 0.022 µM

## c1ccc(Cc2nn[nH]n2)c(COc2ccc(OCc3ccc4ccccc4n3)cc2)c1 [RG-12525]
Cavia porcellus [2]
  ED50: 4.9 mg/kg
[3]
  Ki: 0.003 µM
Cavia porcellus [4]
  ED50: 2.2 mg/kg
[16]
  Kb: 0.003 µM
Cavia porcellus [5]
  IC50: 0.0027 µM
